Assay results as given in publication PMC2874077 (Journal of medicinal chemistry, 2010).
“Also recorded” adds a separate entry of the source. Like-named read-outs stand apart in the source and are kept apart here. Values belong to the compound of their own block, whether it stands above or below them.

Experiments:
[1] = test system: airways hyperresponsiveness in OVA/OVA Balb/C mice; type: in vivo, mouse
In short: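 Female Balb/C mice (6–8 weeks) were sensitized i.p. with 25 μg OVA plus 1 mg aluminium hydroxide on days 0 and 7, then given nebulized 6% OVA in PBS, or PBS, 25 min/day on days 14–20. On day 21: ketamine/xylazine anaesthesia, intubation, FlexiVent ventilation.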

human arginase I = target: T1, human arginase I (Homo sapiens, UniProt P05089); experiment: Fixed-point kinetic assay with [14C-guanidino]-L-arginine; type: biochemical; details: for mode of inhibition: from Lineweaver-Burk plots
T1 sequence (P05089 1-322): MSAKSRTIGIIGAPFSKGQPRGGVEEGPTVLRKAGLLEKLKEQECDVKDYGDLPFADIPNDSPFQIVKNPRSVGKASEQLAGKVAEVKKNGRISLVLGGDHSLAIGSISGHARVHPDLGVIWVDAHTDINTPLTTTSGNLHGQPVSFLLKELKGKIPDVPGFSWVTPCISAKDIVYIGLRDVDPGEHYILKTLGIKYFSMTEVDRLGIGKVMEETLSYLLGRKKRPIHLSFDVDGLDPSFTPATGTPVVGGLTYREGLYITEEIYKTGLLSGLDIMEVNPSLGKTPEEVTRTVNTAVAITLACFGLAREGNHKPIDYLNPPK
In short: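 Affinity derived from a replot of v0/vi (velocity without/with inhibitor) against inhibitor concentration. Mode of inhibition (competitive or noncompetitive) assigned from Lineweaver-Burk plots at several inhibitor concentrations.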

[2] = test system: airways hyperresponsiveness in OVA/OVA Balb/C mice; details: cited from earlier work
[3] = OVA/OVA mice, nebulized 80 μg/g

Compound: Nc1nccn1CCC[C@H](N)C(=O)O [A1P, 2-(S)-amino-5-(2-aminoimidazol-1-yl)-pentanoic acid]
maximum resistance of the central airways (RN) following methacholine challenge [1, 3]: significantly attenuated; also recorded: notably decreased | total resistance of the respiratory system (R) following methacholine challenge [1, 3]: attenuated significantly | airways hyperresponsiveness ([1]; murine model of allergic airways inflammation): significantly attenuates; also recorded: significantly reduces | mode of inhibition (human arginase I): competitive

Compound: N[C@@H](CSCCB(O)O)C(=O)O [BEC, S-(2-boronoethyl)-L-cysteine]
airways hyperresponsiveness ([2]; murine models of allergic airways inflammation ref 8a): reduces | maximum central airways responsiveness (RN max) to methacholine ([2]; same model, earlier study ref 8a): attenuates

Compound: Nc1ncc[nH]1 [2-Aminoimidazole, reference compound]
mode of inhibition (human arginase I): noncompetitive

The remaining lines, values ahead:

mode of inhibition (human arginase I): competitive
Compound: Nc1ncc(CC[C@H](N)C(=O)O)[nH]1 [AHH, 2-aminohomohistidine]

mode of inhibition (human arginase I): noncompetitive
Compound: Nc1ncc(C[C@H](N)C(=O)O)[nH]1 [2AH, L-2-aminohistidine]

inhibitory activity (human arginase I; enzymological assay): lacks inhibitory activity
Compound: Nc1ncc(CCCC(N)C(=O)O)[nH]1 (stereo not shown) [A4P, 2-amino-5-(2-aminoimidazol-4-yl)-pentanoic acid]
